Source: ChEMBL document CHEMBL1145129, “Design, synthesis, and anticancer properties of 4,4'-dihydroxybenzophenone-2,4-dinitrophenylhydrazone and analogues” (J Med Chem, 2003)
In brackets after ≈: the same amount, converted by molar mass.

Columns and labels:
[1] = In vitro cytotoxicity in estrogen receptor and progesterone receptor negative Human breast tumor cells; (5+/-2, 0.2+/-0.3); assay type: functional, cell-based
[2] = In vitro cytotoxicity in KM 12 SM cell line; assay type: functional; conditions: Homo sapiens, KM12
Procedure, shortened: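 Established lines kept in RPMI-1640 with 10% fetal calf serum and penicillin/streptomycin at 36 °C, 10% CO₂. Cells seeded at 2000–3000 cells/well, hydrazones added at several concentrations after 18 h, and exposed a further 36 h. Viable cells read by MTT absorbance at 570 nm; cytostasis (%) = (1 − A/B)×100 against untreated control.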

Homo sapiens [3] = species on record: Homo sapiens; assay: In vitro cytotoxicity in Human lung tumor cells; (5+/-5, 6+/-5); assay type: functional
[4] = In vitro cytotoxicity in estrogen receptor positive progesterone receptor negative Human breast tumor cells; (>5, 0.5); assay type: functional, cell-based
Colon carcinoma cell = assay: In vitro cytotoxicity in Human colon tumor cells; (>12+/-4, >12+/-5); assay type: functional, cell-based
[5] = In vitro cytotoxicity in estrogen receptor negative progesterone receptor positive Human breast tumor cells; (3+/-2, 0.4+/-0.1); assay type: functional, cell-based
[6] = system: breast cancer cells (Homo sapiens); assay: In vitro cytotoxicity in estrogen receptor and progesterone receptor positive Human breast tumor cells; (2.5+/-0.9, 0.5+/-1)
Melanoma tumor cell line = assay: In vitro cytotoxicity in Human melanoma tumor cells; (5+/-4, >10); assay type: functional, cell-based
MDA-MB-435 = assay: In vitro cytotoxicity in MDA-MB-435 cell line; assay type: functional, cell-based; conditions: Homo sapiens
Procedure, shortened: (§1)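 Established tumor lines kept in RPMI-1640 with 10% fetal calf serum and penicillin/streptomycin at 36 °C, 10% CO₂. Seeded 2000–3000 cells/well; hydrazone-containing medium added after 18 h, then 36 h further culture. Viable cells read by MTT absorbance at 570 nm; cytostasis (%) = (1 − A_treated/A_control) × 100.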

[7] = In vitro cytotoxicity in FDCP-1 cell line; conditions: Mus musculus, FDC-P1
[8] = In vitro cytotoxicity in SN 12 PM6 cell line; assay type: functional, cell-based; conditions: Homo sapiens; procedure, shortened: as §1
[9] = In vitro cytotoxicity in B 16 F10 cell line; conditions: Mus musculus, B16-F10
Homo sapiens [10] = species on record: Homo sapiens; assay: In vitro cytotoxicity in Human ovary tumor cells; (3+/-3, 4.2+/-4); assay type: functional; conditions: Female gonad

Q: With O=[N+]([O-])c1ccc(NN=C(c2ccc(O)cc2)c2ccc(O)cc2)c([N+](=O)[O-])c1 [SIVIFENE] as the compound, how does the IC50 [1] read?
A: 12.6 µg/mL (≈ 32 µM)

Q: And the IC50 [2]?
A: 5.4 µg/mL (≈ 13.7 µM)

Q: What about the IC50 (Homo sapiens [3]) of the same compound?
A: 4.9 µg/mL (≈ 12.4 µM)

Q: And the IC50 [4]?
A: > 10 µg/mL

Q: What about the IC50 (Colon carcinoma cell) of the same compound?
A: 15.2 µg/mL (≈ 38.5 µM)

Q: And the IC50 [5]?
A: > 10 µg/mL

Q: What about the IC50 [6] of the same compound?
A: 3.5 µg/mL (≈ 8.88 µM)

Q: And the IC50 (Melanoma tumor cell line)?
A: 7 µg/mL (≈ 17.8 µM)

Q: What about the IC50 (MDA-MB-435) of the same compound?
A: 2.1 µg/mL (≈ 5.33 µM)

Q: And the IC50 [7]?
A: 9.1 µg/mL (≈ 23.1 µM)

Q: And the IC50 [8]?
A: 4 µg/mL (≈ 10.1 µM)

Q: And the IC50 [9]?
A: 1 µg/mL (≈ 2.54 µM)

Q: What about the IC50 (Homo sapiens [10]) of the same compound?
A: 12.3 µg/mL (≈ 31.2 µM)
